This is an account of results in ChEMBL document CHEMBL2093137, “WHO-TDR NTD Screening”.

Values after ≈ are worked out from the molar mass of the structure shown. Where only a bound is given, the exact number is not on record here.

Data set [1] can be described thus: WHO-TDR: Cytotoxicity. The class given is toxicity, cell-based. Particulars: human, MRC5 cells.
For the next data set, the system named is Plasmodium falciparum K1. In words: WHO-TDR: Malaria. The class given is functional, organism-based, Homo sapiens. The note with it: Erythrocyte. Summed up: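 Antiplasmodial potency, expressed as IC50, was measured in a whole-organism assay on intra-erythrocytic Plasmodium falciparum K1 in human red blood cells. The screened library held 10,000 diverse compounds from Life Chemicals.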

The next data set deals with Trypanosoma cruzi. In words: WHO-TDR: Chagas disease. Type of data set: functional, organism-based, Homo sapiens. Particulars: MRC5. Put shortly: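 A diverse library of 10,000 compounds from Life Chemicals, filtered for drug-likeness and reactive groups, was screened against intracellular amastigotes of Trypanosoma cruzi Tulahuen CL2 beta-galactosidase strain. The parasites were grown in MRC-5SV2 human lung fibroblast host cells, and a reference drug served as positive control under previously published standard procedures. Antiparasitic potency is given as IC50.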

For data set [2], the system named is Trypanosoma brucei brucei. In words: WHO-TDR: Human African Trypanosomiasis (HAT). The note with it: Squib-427. Type of data set: functional, organism-based. Put shortly: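 Antiparasitic potency is reported as IC50. The screen covered 10,000 compounds from a diverse Life Chemicals library, filtered for drug-likeness and reactive groups, tested on whole bloodstream-form Trypanosoma brucei of the Squib 427 strain.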

The subject of the next data set is Leishmania infantum. Put plainly: WHO-TDR: Leishmaniasis. The class given is functional, organism-based, Mus musculus. Particulars: Macrophage. Put shortly: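 Antiparasitic potency, reported as IC50, was measured against intracellular Leishmania infantum amastigotes. The parasite strain was MHOM/MA(BE)/67, and murine peritoneal macrophages served as host cells for the screen of a 10,000-compound diverse library from Life Chemicals.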

The test system of a further data set is Schistosoma mansoni. Put plainly: WHO-TDR: Schistosomiasis. The class given is functional. Also on record: concentration or dose not given beside the values. Summed up:
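Larval and/or adult Schistosoma mansoni (Puerto Rican strain) were tested whole against 10,000 diverse compounds from Life Chemicals. The procedure was a previously published standard one, using a reference drug as positive control. Results are expressed as percent inhibition and IC50.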

The next data set concerns Onchocerca ochengi. In words: WHO-TDR: Onchocerciasis. The class given is functional. Details: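 at 12.5 µM on microfilariae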. Put shortly: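 Onchocerca ochengi or Onchocerca lienalis, animal pathogens used as surrogates for the human parasite, were screened as whole microfilariae against a 10,000-compound diverse library from Life Chemicals. The reported measures of activity are percent inhibition and IC50.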

The next data set concerns Brugia malayi. Put plainly: WHO-TDR: Lymphatic Filariasis. Type of data set: functional. Also on record: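 tested at 10 µM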. Summed up:
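Percent inhibition and IC50 describe activity against Brugia malayi microfilariae in a whole-organism screen. The screen used previously published standard procedures with reference drugs as positive controls. Compounds came from a diverse Life Chemicals library of 10,000, filtered for drug-likeness and reactive groups.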

With `Cc1ccc(-c2cc(CC(=O)Nc3cccc(C)n3)no2)cc1`, the IC50 (in data set [1]; in the data set on Plasmodium falciparum K1; in the data set on Trypanosoma cruzi; in data set [2]; in the data set on Leishmania infantum) was more than 9.22 µg/mL in each case. The “% Inhibition” value is reported as 0% in the data set on Schistosoma mansoni, 100% with Onchocerca ochengi and 0% in the data set on Brugia malayi.

Take `CCn1ccc(C(=O)Nc2nc(C(C)(C)C)cs2)n1`: the IC50 (in data set [1]; with Plasmodium falciparum K1; in the data set with Trypanosoma cruzi; in data set [2]; with Leishmania infantum) was more than 8.35 µg/mL in each case. The “% Inhibition” value was 16.7% in the data set on Schistosoma mansoni, 100% in the data set on Onchocerca ochengi and 0% in the data set with Brugia malayi.

For the compound `Cc1nnc(NC(=O)CSc2nc(-c3ccccc3)c(N)s2)s1`, the IC50 in data set [1] is more than 10.9 µg/mL; in the data set on Plasmodium falciparum K1, more than 10.9 µg/mL; with Trypanosoma cruzi, more than 10.9 µg/mL; in data set [2] it was more than 10.9 µg/mL; in the data set with Leishmania infantum, 0.353 µg/mL (≈ 0.971 µM). The “% Inhibition” value with Schistosoma mansoni turned out to be 16.7%; in the data set on Onchocerca ochengi it was 0%; with Brugia malayi, 33.33%.

With `CCC(=O)Nc1ccc(S(=O)(=O)NCCc2ccc(N3CCCC3)cc2)c(C)c1`, the IC50 in data set [1] is more than 12.5 µg/mL; with Plasmodium falciparum K1 it was more than 12.5 µg/mL; with Trypanosoma cruzi, 5.06 µg/mL (≈ 12.2 µM); in data set [2] it was 6.95 µg/mL (≈ 16.7 µM); in the data set on Leishmania infantum, more than 12.5 µg/mL. For the same compound, the “% Inhibition” value in the data set with Schistosoma mansoni was determined as 0%; with Onchocerca ochengi it was 100%; in the data set with Brugia malayi it was 0%.

`CCc1ccc(NC(=O)N2CCN(c3ccc(Nc4cc(C)ccn4)nn3)CC2)cc1`: the IC50 was more than 12.5 µg/mL in data set [1]; 8.24 µg/mL (≈ 19.7 µM) in the data set on Plasmodium falciparum K1; more than 12.5 µg/mL with Trypanosoma cruzi; more than 12.5 µg/mL in data set [2]; more than 12.5 µg/mL in the data set on Leishmania infantum. Also, the results for the “% Inhibition” value in the data set with Schistosoma mansoni, in the data set with Onchocerca ochengi and in the data set on Brugia malayi were 0%, 100% and 50%, respectively.

As for `Cc1csc(NC(=O)CSc2nc(-c3ccccc3)c(N)s2)n1`, the IC50 in data set [1] is more than 10.9 µg/mL; in the data set with Plasmodium falciparum K1 it was more than 10.9 µg/mL; with Trypanosoma cruzi, 7.18 µg/mL (≈ 19.8 µM); in data set [2], more than 10.9 µg/mL; in the data set with Leishmania infantum, 0.352 µg/mL (≈ 0.971 µM). The entries for the “% Inhibition” value with Schistosoma mansoni, with Onchocerca ochengi and in the data set on Brugia malayi were 0%, 50% and 33.33%, respectively.

As to `O=C(CCSc1ccccc1)NCCOc1ccc2nnc(-c3ccc(F)cc3)n2n1`, the IC50 in data set [1] was more than 13.1 µg/mL; in the data set with Plasmodium falciparum K1, more than 13.1 µg/mL; in the data set with Trypanosoma cruzi, more than 13.1 µg/mL; in data set [2] it was more than 13.1 µg/mL; with Leishmania infantum it was 0.425 µg/mL (≈ 0.971 µM). For the same compound, the “% Inhibition” value in the data set on Schistosoma mansoni was found to be 41.7%; in the data set with Onchocerca ochengi, 0%; in the data set on Brugia malayi it was 33.33%.

As to `CC1(C)Cc2cccc(OCCCS(=O)(=O)NCc3cccs3)c2O1`, the IC50 (in data set [1]; in the data set on Plasmodium falciparum K1; in the data set on Trypanosoma cruzi; in data set [2]; in the data set on Leishmania infantum) was more than 11.4 µg/mL in each case. The “% Inhibition” value with Schistosoma mansoni is recorded as 0%; in the data set with Onchocerca ochengi, 100%; with Brugia malayi, 20%.

In the case of `COc1cccc(C2C(S(=O)(=O)c3ccc(C)cc3)=C(O)C(=O)N2c2ccc(C)cc2)c1` (stereo not given), the IC50 (in data set [1]; in the data set with Plasmodium falciparum K1; in the data set with Trypanosoma cruzi; in data set [2]; in the data set on Leishmania infantum) was more than 13.5 µg/mL each time. Besides, the figures for the “% Inhibition” value with Schistosoma mansoni, with Onchocerca ochengi and with Brugia malayi were 0%, 100% and 20%, respectively.

Regarding `O=C(NCCc1ccc(Cl)cc1)c1csc(NS(=O)(=O)c2ccccc2)n1`, the IC50 (in data set [1]; in the data set on Plasmodium falciparum K1; in the data set on Trypanosoma cruzi; in data set [2]; in the data set on Leishmania infantum) was more than 12.7 µg/mL in each case. Also, the “% Inhibition” value in the data set on Schistosoma mansoni worked out at 0%; with Onchocerca ochengi, 100%; with Brugia malayi, 20%.
